Tested on: MS2 coat protein
Assay: apparent Kd, MS2 coat protein; higher = weaker binding; RNA-MaP array
How it was run: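 For each design, the apparent Kd is the median of binding-curve fits across its clusters. Designs measured on fewer than 10 clusters were dropped. The RNAs were transcribed from sequenced DNA templates on an Illumina sequencing chip and incubated at room temperature, with or without input ligand, with fluorescently labeled MS2 coat protein at 1.5 nM to 3 μM.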

[1] = designed as: ON switch for flavin mononucleotide, no ligand
[2] = ligand present: flavin mononucleotide, designed as: ON switch for flavin mononucleotide
[3] = designed as: OFF switch for flavin mononucleotide, no ligand
[4] = ligand present: flavin mononucleotide, designed as: OFF switch for flavin mononucleotide
[5] = designed as: ON switch for tryptophan, no ligand
[6] = ligand present: tryptophan, designed as: ON switch for tryptophan

Sequence | apparent Kd [1] [µM] | apparent Kd [2] [µM] | apparent Kd [3] [µM] | apparent Kd [4] [µM] | other results
AAACCAUCAAACACAUGAGGAUCACCCAUGUCUAAAGAAAUGUAGGAUAUGUAAUACCUAGUCAAACAGAAGGACAUUCAAGAU | 0.00939 | 0.00835 | – | – | –
AGACCCAGAGGAUAUAACACAUGUAACAUGAGGAUCACCCAUGUGUCUAGUAGACACUUGUUAGAAGGCAGGCAUG | – | – | 0.0832 | 0.0545 | –
UAUAGGACUUAAGGAUAUGGCACCGGUGUCCCGCCAGAAGGUAAGGACCACACAUGAGGAUCACCCAUGUUCUCGAGAAUGGGA | 0.145 | 0.112 | – | – | –
GCACGACAUGAGGAUCACCCAUGUGAGGAUAUACUACAUCAGGAACACGCUAUGCACGGUAGAAGGCACGGGAG | – | – | 0.0164 | 0.0156 | –
CUAGGUCAGCUAGGAUAUACUUCUUGCAUGGAUGUAGAAGGAGCGAUAAGAUCUACAUGAGGAUCACCCAUGUUACUUAGGGUG | – | – | 0.29 | 0.131 | –
UACUUCACGAUACAGGAUAUACGUAAGUUCACAUGAGGAUCACCCAUGUUAGCACACCAACUCAUGUAGAAGGGUAUCCCUAUAUA | 0.0304 | 0.0131 | – | – | –
AAGCUGGAGAAUACAUGAGGAUCACCCAUGUGGCUUCAUGCCUAGGAUAUUAGUGUGCAGAACUGUAAGAAGGAGGAUCUUUAA | – | – | 0.0103 | 0.00856 | –
CGAACGGGCCACACUACAUGAGGAUCACCCAUGUUCGAAGAUAGAAGGUGUAGCUGGCCUCGUUACAAGGAUAUAUCUUAUACC | – | – | 0.0292 | 0.0274 | –
GAUAACAUGAGGAUCACCCAUGUGGCGUCGCGAGGACCGGUACGGCCGCCACUCGGCAGUUCAACUCGAAUAUAGUGAUCGAAGU | – | – | – | – | apparent Kd [5]: 0.138 µM; apparent Kd [6]: 0.0876 µM
CCAAGAGUACUAGGAUAUUCCGGCCACGCACAUGAGGAUCACCCAUGUGAGACUCUCAGACGGUCGAAGAAGGAGUUGCAGGCU | – | – | 0.0348 | 0.0309 | –
AAUAGUUCUGGAGGAUAUUGUACAUGAGGAUCACCCAUGUUAUCUACUGCUAUGGUUGACCUGCGCAAGAAGGCCACGUUCCUG | – | – | 0.0126 | 0.0205 | –
GGUGACCCUGUUCCACAUGAGGAUCACCCAUGUUACCACUAUUAGGAUAUGCUUACAUGUACACUGCAGAAGGAAUAGGUAAGA | – | – | 0.103 | 0.442 | –
AUUAGCAUCCAAGGAUAUCAGUUGGCCCGCAGGUGAGAAGGUGGAUUCUGGGCGCCGCGUGGGACACAUGAGGAUCACCCAUGU | – | – | 0.0303 | 0.026 | –
CGCUACAUGAGGAUCACCCAUGUUACUCCGCGAGGACCGGUACGGCCGCCACUCGGCAGUUUGCGCCGCCGGAGGCACUCUUCAG | – | – | – | – | apparent Kd [5]: 0.027 µM; apparent Kd [6]: 0.0331 µM
AUUCAUCUCUAGAAGGGACUGCACAAAACACAGAAUUCUUACAUGAGGAUCACCCAUGUUGUGGGUCAGGAUAUAGGCAGGCCA | 0.0253 | 0.0201 | – | – | –
UCGCGCUAAGGAUAUACUAUAAGCCACAUGAGGAUCACCCAUGUUAUAUACAUGUCCUCGGUAGAAGGUAGCCGGA | – | – | 0.0486 | 0.0502 | –
CAUUAAACAGCAGGAUAUACUAGUGUGAUACUGGUAGAAGGGCUCCUCACCCACAUGAGGAUCACCCAUGUGACAUCUACCUUA | 0.314 | 0.146 | – | – | –
UCAUACAUGAGGAUCACCCAUGUUCGUGGGCGAGGACCGGUACGGCCGCCACUCGUACUAACGGUUUCUUAAACUUCCUUUCGAG | – | – | – | – | apparent Kd [5]: 0.0256 µM; apparent Kd [6]: 0.0172 µM
GACAUGAGGAUCACCCAUGUUUCGGUUACAUUGUAAUCAUGAUAGGAUAUCUCUGCUGUGGUGAGAGAGAAGGAUCGUCUGCUU | 0.013 | 0.0106 | – | – | –
ACACAUGAGGAUCACCCAUGUAGAUAUGGGCUCACUAUCACUAGAAGGACUUUGCUCUCUUGGAAGUAGGAUAUAGUACGCUGG | – | – | 0.163 | 0.134 | –
GACUACCAGGAAGGAUAUGCCUAUAACUGAAAGACAUGAGGAUCACCCAUGUAUUGGGCGAACCUGCAGAAGGUCCGACUAGAC | – | – | 0.0406 | 0.0412 | –
UGUAUAGCCACUCAGGAUAUAGUUCAUCACACAUGAGGAUCACCCAUGUUACCAAUAUCAUCUGACUAGAAGGGAGAGACUUGCGU | 0.0135 | 0.00917 | – | – | –
